≈ marks a conversion by molar mass, not a printed value. Values belong to the compound of their own block, whether it stands above or below them.
Legend:
[1] = system: RNAP holoenzyme; details: cited from earlier work
[2] = system: human erythrocytes; assay: In vitro hemolysis assay; type: cell-based; details: 0.1, 1, and 10 μg/mL, 37 °C, 45 min, PBS pH 7.4
In short: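 Human whole-blood erythrocytes were pelleted at 500g, 4 °C, 5 min, washed in 150 mM NaCl, resuspended in PBS pH 7.4 and diluted 40×. They were mixed 4:1 with drug solution in PBS containing 0.5% DMSO, giving final 0.1, 1 or 10 μg/mL, and held 45 min at 37 °C (n = 6). Controls were 1% v/v Triton X-100 and PBS. After spinning at 500g for 10 min, supernatant A540 was read and % lysis was normalized to the controls.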

[3] = target: E. coli core RNAP with σ^70 (Escherichia coli, UniProt P0A8T7); assay: In vitro transcription initiation assay; type: biochemical; details: σ^70, λ PR promoter template, 26-mer RNA
[4] = system: S. pneumoniae ATCC 49619; assay: MIC by broth microdilution; type: cell-based, Streptococcus pneumoniae; details: S. pneumoniae ATCC 49619, broth microdilution, 20 h at 37 °C
[5] = system: S. pneumoniae ATP production; assay: ATP production of S. pneumoniae cells; type: cell-based, Streptococcus pneumoniae; details: at 1/4 MIC
[6] = system: S. pneumoniae; assay: Time-kill kinetics, S. pneumoniae; type: cell-based, Streptococcus pneumoniae
In short: (§1)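 S. aureus was grown in MHB; S. agalactiae and S. pneumoniae in BHI with 5% CO₂. Incubation was 37 °C, 200 rpm. Samples taken at 0, 2, 4 and 6 h were serially diluted 10-fold and plated. CFU/mL was counted after overnight incubation at 37 °C, 5% CO₂. Triplicates.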

[7] = system: Gram-positive pathogens; assay: MIC against other Gram-positive pathogens; type: cell-based
In short: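 Broth microdilution followed CLSI, in cation-adjusted Mueller–Hinton broth or BHI where indicated. Twofold dilutions ran from 256 to 0.5 μg/mL, with inoculum ~5 × 10⁵ CFU/mL and 20 h incubation at 37 °C. Panel strains were ATCC Gram-positive strains (Enterococcus, S. aureus, streptococci, staphylococci). MIC was the lowest concentration with no visible growth. At least duplicates.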

[8] = system: B. subtilis BS1048 (RNAP β′-GFP); assay: Confocal microscopy of RNAP-GFP localization; type: cell-based, Bacillus subtilis; details: B. subtilis BS1048, at 1/2 MIC, 15 min
In short: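 2.5 μL culture placed on fresh 1.2% agarose pad under coverslip; imaged by confocal microscopy (63×/1.3 oil objective, mercury metal halide lamp).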

[9] = system: S. aureus; assay: Time-kill kinetics, S. aureus; type: cell-based, Staphylococcus aureus; details: over 6 h, even at 16 MIC
In short: as §1

[10] = system: S. aureus ATCC 29213 cells; assay: Cell content quantification of major macromolecules; type: cell-based, Staphylococcus aureus; details: S. aureus ATCC 29213, 1/4 and 1/8 MIC, versus no-drug control
In short: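 A master culture of S. aureus ATCC 29213 was inoculated at OD₆₀₀ 0.1 and grown at 37 °C, 200 rpm to OD₆₀₀ 0.2. It was then split into aliquots with test compound or rifampicin at 1/4 and 1/8 MIC, plus an untreated aliquot. Cells were harvested at OD₆₀₀ 0.6 with volumes normalized, then pelleted. DNA, RNA and protein were kit-extracted. DNA and RNA were measured by Qubit BR fluorometric assays and protein by BCA. Triplicates.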

[11] = Solubility under the conditions of the CH–σ assay; type: physicochemical; details: conditions of the CH–σ protein complementation assay
[12] = system: pneumolysin; assay: Pneumolysin secretion, Western blot of culture supernatant; type: cell-based, Streptococcus pneumoniae; details: overnight culture of S. pneumoniae at 1/2 and 1/4 MIC, versus drug-free control
In short: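 S. pneumoniae cultured overnight in BHI without agitation, with or without serially diluted test compound; rifampicin and ceftriaxone controls at 2–0.002 μg/mL; 16–20 h. […] Western blot on PVDF, 5% milk/TBST block, rabbit polyclonal anti-pneumolysin 1:1000, overnight at 4 °C.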

[13] = system: S. agalactiae (GBS); assay: Time-kill kinetics, S. agalactiae; type: cell-based, Streptococcus agalactiae; details: over 6 h, even at 16 MIC
In short: as §1

Sequence of E. coli core RNAP with σ^70 (P0A7Z4 whole entry): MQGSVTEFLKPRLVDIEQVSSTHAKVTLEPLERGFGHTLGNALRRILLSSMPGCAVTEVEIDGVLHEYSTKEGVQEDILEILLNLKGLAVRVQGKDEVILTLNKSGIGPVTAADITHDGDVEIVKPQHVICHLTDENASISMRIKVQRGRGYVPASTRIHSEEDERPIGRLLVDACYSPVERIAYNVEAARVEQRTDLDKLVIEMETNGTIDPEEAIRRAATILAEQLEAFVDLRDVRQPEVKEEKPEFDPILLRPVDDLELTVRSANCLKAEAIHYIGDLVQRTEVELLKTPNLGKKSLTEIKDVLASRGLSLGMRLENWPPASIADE
Sequence of E. coli core RNAP with σ^70 (P0A8T7 whole entry): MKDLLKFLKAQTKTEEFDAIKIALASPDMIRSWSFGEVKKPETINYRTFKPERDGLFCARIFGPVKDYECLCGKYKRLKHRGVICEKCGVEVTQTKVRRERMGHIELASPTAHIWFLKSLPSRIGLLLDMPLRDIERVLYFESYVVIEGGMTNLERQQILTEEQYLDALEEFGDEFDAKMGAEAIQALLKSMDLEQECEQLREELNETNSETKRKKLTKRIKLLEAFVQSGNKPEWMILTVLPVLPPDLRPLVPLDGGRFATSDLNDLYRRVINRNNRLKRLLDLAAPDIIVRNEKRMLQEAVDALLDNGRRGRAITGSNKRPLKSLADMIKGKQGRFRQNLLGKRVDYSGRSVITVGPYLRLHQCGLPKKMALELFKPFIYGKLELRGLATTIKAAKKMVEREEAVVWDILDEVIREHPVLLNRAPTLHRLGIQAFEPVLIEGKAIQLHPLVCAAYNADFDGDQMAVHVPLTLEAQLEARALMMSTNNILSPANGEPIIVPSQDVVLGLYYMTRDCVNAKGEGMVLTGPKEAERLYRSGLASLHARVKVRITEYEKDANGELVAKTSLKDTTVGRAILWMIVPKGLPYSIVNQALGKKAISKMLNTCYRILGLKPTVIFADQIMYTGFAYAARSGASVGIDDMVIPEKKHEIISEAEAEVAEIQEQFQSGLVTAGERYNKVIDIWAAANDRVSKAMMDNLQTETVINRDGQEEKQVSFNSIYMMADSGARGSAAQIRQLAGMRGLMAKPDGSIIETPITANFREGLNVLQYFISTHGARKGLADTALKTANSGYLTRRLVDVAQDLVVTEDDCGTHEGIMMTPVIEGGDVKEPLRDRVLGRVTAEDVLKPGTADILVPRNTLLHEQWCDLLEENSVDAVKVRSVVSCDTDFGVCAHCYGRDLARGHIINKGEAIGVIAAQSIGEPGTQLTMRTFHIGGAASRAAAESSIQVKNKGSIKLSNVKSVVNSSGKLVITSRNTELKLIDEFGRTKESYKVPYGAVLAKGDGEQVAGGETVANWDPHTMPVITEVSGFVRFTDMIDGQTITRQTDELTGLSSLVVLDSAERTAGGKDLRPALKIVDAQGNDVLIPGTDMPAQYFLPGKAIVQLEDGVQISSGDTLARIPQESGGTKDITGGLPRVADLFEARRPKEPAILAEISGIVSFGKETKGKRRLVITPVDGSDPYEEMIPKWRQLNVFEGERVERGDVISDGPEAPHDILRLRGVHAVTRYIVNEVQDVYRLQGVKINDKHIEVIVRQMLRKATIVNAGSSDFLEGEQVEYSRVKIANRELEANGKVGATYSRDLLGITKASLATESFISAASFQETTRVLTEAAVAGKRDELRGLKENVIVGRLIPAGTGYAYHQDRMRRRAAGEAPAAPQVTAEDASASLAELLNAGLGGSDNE
Sequence of E. coli core RNAP with σ^70 (P0A800 whole entry, further chain): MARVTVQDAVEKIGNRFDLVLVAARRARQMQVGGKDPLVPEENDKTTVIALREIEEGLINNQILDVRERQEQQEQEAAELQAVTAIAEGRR
Sequence of E. coli core RNAP with σ^70 (P0A8V2 whole entry, further chain): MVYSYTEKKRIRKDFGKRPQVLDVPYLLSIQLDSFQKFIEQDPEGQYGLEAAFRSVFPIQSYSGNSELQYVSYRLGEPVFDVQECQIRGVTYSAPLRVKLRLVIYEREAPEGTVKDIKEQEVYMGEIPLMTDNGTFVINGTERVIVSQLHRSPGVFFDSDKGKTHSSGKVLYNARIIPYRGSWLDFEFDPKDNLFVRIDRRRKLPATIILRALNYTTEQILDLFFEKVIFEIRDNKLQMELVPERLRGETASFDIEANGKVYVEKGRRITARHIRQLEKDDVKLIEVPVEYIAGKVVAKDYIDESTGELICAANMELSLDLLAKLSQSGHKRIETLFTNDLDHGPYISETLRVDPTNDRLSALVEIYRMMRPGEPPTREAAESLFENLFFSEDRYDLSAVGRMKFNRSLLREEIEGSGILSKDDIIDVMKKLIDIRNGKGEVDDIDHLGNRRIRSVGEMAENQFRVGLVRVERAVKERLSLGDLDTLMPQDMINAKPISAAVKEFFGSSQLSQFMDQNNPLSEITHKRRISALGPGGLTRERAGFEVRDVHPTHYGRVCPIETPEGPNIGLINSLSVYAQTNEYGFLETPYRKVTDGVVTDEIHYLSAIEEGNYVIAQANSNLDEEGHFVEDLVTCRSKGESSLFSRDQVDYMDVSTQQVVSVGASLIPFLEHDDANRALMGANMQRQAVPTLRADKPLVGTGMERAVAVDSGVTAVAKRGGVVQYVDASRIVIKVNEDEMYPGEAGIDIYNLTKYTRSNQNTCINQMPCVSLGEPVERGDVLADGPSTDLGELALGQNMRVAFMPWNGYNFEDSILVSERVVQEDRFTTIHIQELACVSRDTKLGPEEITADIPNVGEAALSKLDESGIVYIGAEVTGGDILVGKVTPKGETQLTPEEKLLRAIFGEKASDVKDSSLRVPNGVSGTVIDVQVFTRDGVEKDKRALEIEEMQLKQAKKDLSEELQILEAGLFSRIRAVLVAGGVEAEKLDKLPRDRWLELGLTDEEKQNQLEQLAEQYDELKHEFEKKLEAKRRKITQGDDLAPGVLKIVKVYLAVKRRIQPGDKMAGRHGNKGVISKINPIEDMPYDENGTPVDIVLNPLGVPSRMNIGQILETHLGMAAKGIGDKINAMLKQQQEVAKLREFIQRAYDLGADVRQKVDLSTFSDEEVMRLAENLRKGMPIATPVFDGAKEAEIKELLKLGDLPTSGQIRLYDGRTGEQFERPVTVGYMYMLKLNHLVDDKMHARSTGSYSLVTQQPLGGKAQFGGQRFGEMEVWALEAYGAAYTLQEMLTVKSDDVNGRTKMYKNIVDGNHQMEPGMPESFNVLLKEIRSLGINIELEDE

SMILES: Nc1ccccc1Sc1ccc(C(=O)c2ccccc2C(=O)O)cc1[N+](=O)[O-] [Compound 1, 2-(4-((2-Aminophenyl)thio)-3-nitrobenzoyl)benzoic acid]
RNAP holoenzyme formation and RNA synthesis in vitro [1]: inhibited

SMILES: O=C(O)c1ccccc1C(=O)c1ccc(Sc2ccc(Cl)c(Cl)c2)c([N+](=O)[O-])c1 [Compound 13, 2-(4-((3,4-dichlorophenyl)thio)-3-nitrobenzoyl)benzoic acid]
hemolytic value (% of lysis) [2]: < 10%
inhibition of transcription (RNA synthesis) in vitro [3]: inhibited transcription

MIC [4]: lost activity completely
SMILES: O=C(Nc1ccccc1C(=O)O)c1ccc(Sc2ccc(Cl)c(Cl)c2)c([N+](=O)[O-])c1 [Compound 41, 2-(4-((3,4-Dichlorophenyl)thio)-3-nitrobenzamido)benzoic Acid]

SMILES: O=C(O)c1ccccc1NCc1ccc(Sc2ccc(Cl)c(Cl)c2)c([N+](=O)[O-])c1 [Compound 43, 2-((4-((3,4-Dichlorophenyl)thio)-3-nitrobenzyl)amino)benzoic Acid]
hemolytic value (% of lysis) [2]: < 10%

SMILES: O=C(O)c1ccc(Cl)c(NCc2ccc(Sc3ccc(Cl)c(Cl)c3)c([N+](=O)[O-])c2)c1 [Compound 45, 4-Chloro-3-((4-((3,4-dichlorophenyl)thio)-3-nitrobenzyl)amino)-benzoic Acid]
hemolytic value (% of lysis) [2]: < 10%

SMILES: O=C(O)c1ccc(Cl)cc1NCc1ccc(Sc2ccc(Cl)c(Cl)c2)c([N+](=O)[O-])c1 [Compound 54, 4-Chloro-2-((4-((3,4-dichlorophenyl)thio)-3-nitrobenzyl)amino)-benzoic Acid]
ATP production rate [5]: significant decrease
time-kill profile ([6]; at 1 MIC): largely bacteriostatic
decrease in cell count ([6]; at higher concentrations (4 and 16 MICs)): ca. 2 fold log10 decrease
MIC [7]: 1 to 2 µg/mL (≈ 2.07 to 4.13 µM)
RNAP-GFP localization [8]: delocalization of the fluorescence from the nucleoid
time-kill profile [9]: largely bacteriostatic
total RNA levels [10]: reduction
total levels of DNA [10]: remained mostly unaffected
total protein levels [10]: Reduction
inhibition of transcription (RNA synthesis) in vitro [3]: much more potent inhibition
solubility under the testing conditions [11]: insolubility under the testing conditions
pneumolysin levels in culture supernatant [12]: substantial decrease
time-kill profile [13]: largely bacteriostatic

SMILES: CO/N=C(\C(=O)N[C@@H]1C(=O)N2C(C(=O)O)=C(CSc3nc(=O)c(O)nn3C)CS[C@H]12)c1csc(N)n1 [ceftriaxone]
pneumolysin levels in culture supernatant [12]: increased

SMILES: CO[C@H]1/C=C/O[C@@]2(C)Oc3c(C)c(O)c4c(O)c(c(/C=N/N5CCN(C)CC5)c(O)c4c3C2=O)NC(=O)/C(C)=C\C=C\[C@H](C)[C@H](O)[C@@H](C)[C@@H](O)[C@@H](C)[C@H](OC(C)=O)[C@@H]1C [rifampicin, reference compound]
total RNA levels [10]: reduced
total levels of DNA [10]: remained mostly unaffected
pneumolysin levels in culture supernatant [12]: suppressed

From publication PMC8091929 (Journal of medicinal chemistry, 2020)
